# Reference: ChEMBL document CHEMBL2169800 (J Med Chem, 2012)
# What was measured:
# [1] = molecular target: T1, Prostaglandin G/H synthase 1 (Ovis aries, UniProt P05979); experiment: Inhibition of sheep COX1 pre-incubated for 5 mins before arachidonic acid substrate addition in presence of ethanol by peroxidase activity detection based oxygen electrode assay
# T1 sequence (P05979 whole entry): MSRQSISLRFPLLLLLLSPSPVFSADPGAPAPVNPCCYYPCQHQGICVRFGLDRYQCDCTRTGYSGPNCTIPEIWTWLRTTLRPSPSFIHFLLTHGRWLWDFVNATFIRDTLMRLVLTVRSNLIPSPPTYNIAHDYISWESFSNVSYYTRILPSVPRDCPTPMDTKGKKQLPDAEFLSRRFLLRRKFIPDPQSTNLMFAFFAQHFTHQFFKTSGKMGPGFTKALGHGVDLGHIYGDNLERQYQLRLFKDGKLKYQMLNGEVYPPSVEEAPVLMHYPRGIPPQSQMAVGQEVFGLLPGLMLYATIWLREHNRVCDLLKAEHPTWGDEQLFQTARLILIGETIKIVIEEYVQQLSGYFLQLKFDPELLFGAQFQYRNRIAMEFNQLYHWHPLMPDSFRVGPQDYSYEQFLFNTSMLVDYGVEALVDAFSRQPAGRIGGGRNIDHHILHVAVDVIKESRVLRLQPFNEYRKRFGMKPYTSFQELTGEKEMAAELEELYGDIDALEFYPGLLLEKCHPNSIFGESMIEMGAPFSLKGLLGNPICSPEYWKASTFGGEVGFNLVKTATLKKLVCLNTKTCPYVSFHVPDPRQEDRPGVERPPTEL
# [2] = molecular target: T2, Fatty-acid amide hydrolase 1 (Rattus norvegicus, UniProt P97612); experiment: Inhibition of FAAH in rat brain homogenates pre-incubated for 10 mins before addition of [3H]anandamide and [3H]AEA substrates for 30 mins by liquid scintillation counting; type: tissue-based; conditions: read-out: IC50
# T2 sequence (P97612 whole entry): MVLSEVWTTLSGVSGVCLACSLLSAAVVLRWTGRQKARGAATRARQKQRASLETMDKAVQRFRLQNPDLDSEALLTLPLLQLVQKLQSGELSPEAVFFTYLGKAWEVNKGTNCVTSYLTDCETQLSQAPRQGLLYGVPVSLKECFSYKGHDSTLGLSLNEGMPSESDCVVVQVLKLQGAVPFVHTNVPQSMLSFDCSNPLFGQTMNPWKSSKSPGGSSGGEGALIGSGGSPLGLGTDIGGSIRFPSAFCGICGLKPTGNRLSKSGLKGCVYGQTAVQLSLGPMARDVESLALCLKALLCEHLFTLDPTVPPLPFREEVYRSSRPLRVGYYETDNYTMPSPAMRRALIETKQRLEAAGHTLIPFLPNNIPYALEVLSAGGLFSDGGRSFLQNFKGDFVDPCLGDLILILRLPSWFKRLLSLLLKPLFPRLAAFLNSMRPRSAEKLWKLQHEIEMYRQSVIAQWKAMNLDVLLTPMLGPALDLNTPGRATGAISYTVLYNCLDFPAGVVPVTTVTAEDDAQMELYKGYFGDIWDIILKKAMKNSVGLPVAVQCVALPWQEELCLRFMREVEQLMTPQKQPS
# How it was run: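 Rat whole-brain homogenate (50 ug protein/sample) in 50 mM TRIS pH 7.4, 0.05 % fatty acid free BSA; inhibitor pre-incubated 10 min, then 1 uM unlabelled AEA plus 0.6 nM [3H]-AEA added for 30 min at 37°C. Stopped with cold 1:1 CHCl3/MeOH; aqueous phase counted.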
# [3] = molecular target: T3, Prostaglandin G/H synthase 2 (Homo sapiens) (UniProt P35354); experiment: Inhibition of human COX2 at 30 uM pre-incubated for 10 mins before substrate addition by enzyme immunoassay
# T3 sequence (whole entry): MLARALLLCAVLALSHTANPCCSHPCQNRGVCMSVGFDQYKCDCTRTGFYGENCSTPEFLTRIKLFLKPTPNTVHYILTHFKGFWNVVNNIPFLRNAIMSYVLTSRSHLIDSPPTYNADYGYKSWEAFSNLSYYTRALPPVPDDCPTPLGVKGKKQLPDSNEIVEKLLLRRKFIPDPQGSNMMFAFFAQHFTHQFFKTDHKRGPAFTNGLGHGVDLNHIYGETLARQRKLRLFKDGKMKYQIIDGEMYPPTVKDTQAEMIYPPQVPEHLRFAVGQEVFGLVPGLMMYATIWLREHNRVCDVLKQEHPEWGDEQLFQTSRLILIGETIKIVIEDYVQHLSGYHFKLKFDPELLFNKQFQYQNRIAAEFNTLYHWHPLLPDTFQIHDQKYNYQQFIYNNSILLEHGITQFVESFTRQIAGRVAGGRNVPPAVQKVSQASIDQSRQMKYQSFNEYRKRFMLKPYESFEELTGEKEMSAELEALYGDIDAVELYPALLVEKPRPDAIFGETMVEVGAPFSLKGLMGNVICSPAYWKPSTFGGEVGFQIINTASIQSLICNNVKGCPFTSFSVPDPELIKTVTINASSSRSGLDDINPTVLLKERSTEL
# How it was run: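 Human COX-2 pre-incubated with inhibitor 10 min at 37 °C, then 5 μM arachidonic acid for 2 min at 37 °C. Reaction stopped with HCl, PGH2 reduced to PGF2α by SnCl2, and PGF2α quantified by competitive EIA with PG-acetylcholinesterase conjugate, absorbance 412 nm. Single test concentration 30 μM.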
# [4] = molecular target: T2, Fatty-acid amide hydrolase 1; experiment: Inhibition of FAAH in Sprague-Dawley rat cerebellum membranes pre-incubated for 10 mins before addition of [3H]AEA substrate in presence of ethyl alcohol by liquid scintillation counting; type: cell membranes, Membrane
# [5] = molecular target: T4, Prostaglandin G/H synthase 2 (Ovis aries, UniProt P79208); experiment: Inhibition of sheep COX2 pre-incubated for 5 mins before […] substrate addition by peroxidase activity detection based oxygen electrode assay
# T4 sequence (P79208 whole entry): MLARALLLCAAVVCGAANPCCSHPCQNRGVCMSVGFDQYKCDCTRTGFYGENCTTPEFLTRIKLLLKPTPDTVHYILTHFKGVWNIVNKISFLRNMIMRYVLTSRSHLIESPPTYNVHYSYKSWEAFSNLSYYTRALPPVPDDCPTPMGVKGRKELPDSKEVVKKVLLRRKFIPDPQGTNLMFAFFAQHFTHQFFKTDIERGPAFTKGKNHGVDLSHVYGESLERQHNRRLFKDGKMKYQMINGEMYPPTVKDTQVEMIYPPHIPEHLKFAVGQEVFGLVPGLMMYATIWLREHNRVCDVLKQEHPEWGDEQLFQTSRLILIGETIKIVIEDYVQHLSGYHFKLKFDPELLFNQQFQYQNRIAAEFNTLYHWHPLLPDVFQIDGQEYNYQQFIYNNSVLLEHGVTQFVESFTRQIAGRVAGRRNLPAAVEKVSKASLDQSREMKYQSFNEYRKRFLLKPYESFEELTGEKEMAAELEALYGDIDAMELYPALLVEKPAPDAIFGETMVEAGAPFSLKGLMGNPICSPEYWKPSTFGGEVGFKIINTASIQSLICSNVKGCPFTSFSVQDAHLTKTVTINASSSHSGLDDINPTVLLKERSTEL
# [6] = molecular target: T1, Prostaglandin G/H synthase 1; experiment: Inhibition of sheep COX1 pre-incubated for 5 mins before arachidonic acid substrate addition in presence of DMSO by peroxidase activity detection based oxygen electrode assay
# [7] = molecular target: T1, Prostaglandin G/H synthase 1; experiment: Inhibition of ovine COX1 pre-incubated for 10 mins before arachidonic acid substrate addition by enzyme immunoassay
# How it was run: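 Ovine COX-1 pre-incubated with inhibitor for 10 min at 37 °C, then 5 μM arachidonic acid for 2 min at 37 °C. Stopped with HCl; PGH2 reduced to PGF2α with SnCl2 and measured by competitive EIA (PG antibody, PG-acetylcholinesterase conjugate), absorbance at 412 nm.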
smiles,measurement,setting,value
Cc1cccnc1NC(=O)C(C)c1ccc(CC(C)C)cc1 (configuration not stated),IC50,[1],240 µM
same,IC50,[2],66 µM
same,inhibition,[3],30%
same,IC50,[4],0.5 µM
same,IC50,[5],20 µM
same,IC50,[6],60 µM
same,IC50,[7],170 µM
